Bioassay records deposited in PubChem BioAssay by several laboratories.
Compounds with a hit are over-represented: about 9.8% of the library has one in this group of screens.
PMI act: activators of human PMI, primary screen, biochemical, fluorescence intensity, near-Km mannose 6-phosphate; hit rate 0.005% among 190,000; AID 1214, 2008; Mannose-6-phosphate isomerase (Homo sapiens), P34949; activation factor at 20 µM; purified human PMI, coupled resazurin fluorescence, 20 min; active compounds read high; 1 = vehicle control, 0 substrate-free wells;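 active means activation factor of 2 or more at 20 µM, relative to plate controls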
Target sequence (P34949 whole entry, looked up): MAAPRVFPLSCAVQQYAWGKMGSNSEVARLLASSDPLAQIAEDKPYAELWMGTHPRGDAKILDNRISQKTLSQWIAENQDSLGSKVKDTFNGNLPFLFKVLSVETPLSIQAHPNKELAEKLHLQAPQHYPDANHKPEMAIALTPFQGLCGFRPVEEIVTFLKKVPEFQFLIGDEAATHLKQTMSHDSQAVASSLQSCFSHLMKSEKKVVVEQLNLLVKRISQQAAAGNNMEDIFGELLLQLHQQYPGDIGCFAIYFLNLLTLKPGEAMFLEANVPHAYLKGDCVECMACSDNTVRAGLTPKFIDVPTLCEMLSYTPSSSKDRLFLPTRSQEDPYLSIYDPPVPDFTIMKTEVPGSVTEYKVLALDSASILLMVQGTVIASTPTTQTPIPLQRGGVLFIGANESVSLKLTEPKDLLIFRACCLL
L major viab: Leishmania major promastigote growth inhibition, primary screen; Leishmania major promastigotes, resazurin fluorescence viability; inhibition, % at 10 µM; hit rate 9% among 200,000; AID 1063, 2008; in the data active means inhibition above about 50%;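 further: promastigotes grown with compound for 44 hours at 28 °C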
m-calpain inh: inhibitors of pig calpain II, primary screen, biochemical, fluorogenic peptide substrate, 1536-well; inhibition, % at 16 µM; hit rate 0.37% among 220,000; purified calpain II, 30 min;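 active means inhibition above about 50%, limit read from the data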
WT yeast gro inh: growth inhibition of WT strain, primary screen, mitochondrial fusion inhibitor project, WT and mutant strains, chemical genetic. inhibition, % at 10 µM. hit rate 2.1% among 190,000. mitochondrial fusion phenotypic screen; in the data active means inhibition above about 58%; tested in S. cerevisiae
PMI act satM6P: human PMI activators, high substrate, primary screen, biochemical, fluorescence intensity, near-saturating mannose 6-phosphate | Mannose-6-phosphate isomerase (Homo sapiens), P34949 | coupled PMI enzyme assay, resazurin fluorescence, 20 min; active compounds read high; 1 = untreated enzyme, 0 = substrate-free blank | activation factor at 20 µM | hit rate 0.34% among 190,000;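 active means activation factor of 2 or more at 20 µM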
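Test system: human PMI in coupled enzyme assay; Input: PMI at 15 ng/mL final; Medium: HEPES buffer, pH 7.4; Schedule: 20 min incubation at room temperature; Technique: resorufin fluorescence at Ex 544/Em 590 nm; Compound: 20 µM single dose; Probe or stimulus: Near-saturating mannose-6-phosphate, 1.0 mM.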
Rad51 HR inh: human RAD51 strand exchange inhibitors, primary screen, biochemical, fluorescence; DNA repair protein RAD51 homolog 1 (Homo sapiens), Q06609; hRad51 DNA strand exchange, fluorescence dequenching; inhibition, % at 10 µM; hit rate 0.085% among 200,000; AID 1385, 2008;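 active means inhibition above 40% at the single screening dose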;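 further: 0% = DMSO control wells and 100% = blanks with heterologous ssDNA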
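Test system: preformed human Rad51 ssDNA filaments. Compound dosing: single dose, 10 µM final compound. Incubation: filaments 15 min 37 °C, then compound 30 min. Technique: FRET fluorescence dequenching, excitation 485 nm, emission 520 nm. Read-out basis: percent inhibition from fluorescence, normalised to plate control and blank means. Benchmarks: plate controls and plate blanks.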
Numbers without * were called inactive; i = inactive; . = not tested or not shown.

SMILES	PMI act	L major viab	m-calpain inh	WT yeast gro inh	PMI act satM6P	Rad51 HR inh
O=C1c2ccccc2C(=O)N1CC#CCN1CCN(C(c2ccccc2)c2ccccc2)CC1	0.9	2.3	-7.6	67.6*	1.1	-5.1
N#Cc1cc(-c2ccccc2)nc(Oc2ccc(Cl)cc2)n1	0.9	77.2*	-36.5	-16.4	0.9	-8.3
OC(CN1CCN(Cc2ccccc2)CC1)c1ccccc1 (stereo not drawn)	0.9	69.3*	18.6	-4.7	0.9	-3.3
O=S(=O)(c1ccc(Br)s1)N1CCNCC1	.	.	0.7	.	.	4.8
O=[N+]([O-])c1cccc(-c2nc3ccccc3s/c2=N/O)c1	.	.	47.0	.	.	-0.7
Cc1ccc(CSc2nnc(-c3ccccc3N)c(=O)[nH]2)cc1	1	-6.6	0.1	63.2*	1.1	2.6
Cc1ccc(C)c(N2CCN(C(=O)Nc3ccc4c(c3)N(C)C(=O)CS4)CC2)c1	0.9	50.1*	-63.0	49.9	1	9.2
CNc1nc(Nc2ccc(Br)cc2)nc(N)c1[N+](=O)[O-]	1	50.3*	-14.8	9.8	0.8	5.5
Cc1noc(C)c1COC(=O)c1cc(C)n(-c2ccccc2)c1C	0.9	78.7*	33.2	24.7	0.8	1.8
O=C(Cn1c(=O)oc2ccccc21)N1CCN(c2ccccc2)CC1	0.9	-0.6	-9.0	3.1	1	-1.5
O=C(NCCCn1ccnc1)Nc1ccc(Cl)cc1	1	53.3*	-8.4	0.2	1	3.0
CC(C)CCOc1ccc(Cl)cc1CN1CCOCC1	0.9	89.4*	16.7	12.5	0.9	0.6
CCOC(=O)C1=C(C)N=C2c3ccccc3C(=O)C2C1c1ccccc1 (stereo not drawn)	0.9	-3.0	-13.4	-0.3	0.9	0.1
COc1ccc(/C=C2\SC(=O)N=C2N)cc1OC	1.1	53.2*	6.0	-2.6	1	-3.8
CN(C(=O)COC(=O)c1ccccc1Nc1ccccc1)C1CCS(=O)(=O)C1 (stereo not drawn)	1	0.0	-16.7	16.2	1	-0.2
O=S(=O)(N/N=C\C=C\c1ccccc1)c1ccccc1	.	51.1*	.	.	.	-0.7
Cc1cccc(/C=C/C(=O)c2ccc(N3CCOCC3)cc2)c1	1	7.4	53.3*	10.2	1	17.4
COc1cccc(N2C(=O)CC(NNC(=O)c3cccs3)C2=O)c1 (stereo not drawn)	1.1	62.7*	-3.1	6.6	1.1	1.8
CC(=O)/C(=N\Nc1ccc(Cl)cc1)Sc1nnc(-c2ccccc2)n1-c1ccccc1	1.4	37.6	-6.5	40.1	2*	6.2
COc1ccccc1C(=O)NCCc1c(C)[nH]c2c(C)ccc(F)c12	1	-4.6	13.4	1.8	1	.
Cc1cccn2c(=O)c3cc(C#N)c(=NC(=O)c4ccncc4)n(CCCOC(C)C)c3nc12	1.7	61.1*	i	1.2	2*	-7.4
CCC(C)(C)n1nnnc1C(c1ccc2ncccc2c1)N1CCN(Cc2ccc3c(c2)OCO3)CC1 (stereo not drawn)	1	99.2*	-58.5	-4.1	1	8.0
CCN(CC(=O)NCCC1=CCCCC1)S(=O)(=O)c1ccccc1	.	.	17.3	.	.	.
Cc1cc2oc(=O)cc(CN3CCOCC3)c2cc1C	1	-2.8	-13.4	0.3	1	-1.0
Cc1ccc(/C=N\NC(=O)c2cc([N+](=O)[O-])cc([N+](=O)[O-])c2)o1	1	57.6*	11.9	-6.9	0.9	-6.8
SMILES	PMI act	L major viab	m-calpain inh	WT yeast gro inh	PMI act satM6P	Rad51 HR inh
C=CCn1c(SCC(=O)Nc2ccccc2-c2ccccc2)nc2cc(C(=O)O)ccc2c1=O	1.1	1.9	-17.7	-17.8	1.1	2.2
Cc1ccccc1C(=O)Nc1cccc(NC(=S)NC(=O)c2cccs2)c1	0.9	-8.1	-18.9	12.9	0.9	-4.8
Cc1cc2nc(SCCOC(=O)Nc3cccc(Cl)c3)nc(C)c2cc1C	0.9	-3.8	4.3	10.5	0.9	-4.1
O=[N+]([O-])c1ccc(OCCO)c(P(=O)(c2ccccc2)c2ccccc2)c1	.	.	6.3	.	.	4.2
CC(CO)(CO)NCc1ccc(-c2ccccc2)cc1	1	43.6	19.2	9.2	1.1	-0.6
O=C(NNS(=O)(=O)c1ccc(Br)cc1)c1cccs1	0.9	-5.2	-17.1	10.4	0.9	5.8
Cc1cccc2sc(NNC(=O)c3ccc(S(=O)(=O)N4CC(C)CC(C)C4)cc3)nc12 (stereo not drawn)	0.9	99.4*	-47.5	-14.1	1	-1.2
O=C(CCCCCn1c(=S)[nH]c2cc3c(cc2c1=O)OCO3)N1CCN(C(=O)c2ccco2)CC1	1	1.4	-21.4	69.4*	1	-1.7
COC(=O)c1ccc2c(=O)n(CC3CCCO3)c(SCC(=O)Nc3ccccc3Cl)nc2c1 (stereo not drawn)	0.9	0.8	-24.5	12.2	1	1.1
O=C(CN(Cc1ccco1)C(=O)CCC(=O)Nc1ccccn1)NCCc1ccccc1	0.9	98.0*	-0.4	-6.8	0.9	5.8
CN1CCN(CCCN(Cc2ccco2)C(=S)Nc2ccc(Cl)cc2)CC1	1	1.1	17.4	8.9	0.9	-9.0
CCN1CCN(c2cc(C)c3cc(NC(=S)NCCCN4CCc5ccccc5C4)ccc3n2)CC1	0.9	100.2*	-86.1	-6.6	0.7	3.5
Cc1ccsc1C(=O)N(c1nc2ccccc2s1)c1c(C)cccc1C	0.9	100.3*	22.3	.	0.9	-0.6
CC(=O)c1cc2c(cc1NS(=O)(=O)c1ccc(F)cc1)OCO2	0.9	-3.8	10.1	-9.1	0.9	13.3
Cc1ccc(-c2c[n+]3c(n2-c2ccccc2)SCC3)cc1	.	.	11.5	.	.	.
Cn1c(-c2ccccn2)[n+](C)c2ccccc21	.	-1.2	-21.4	-0.1	.	-12.8
